Holding throughout (assay type): functional
For assay [1], the species on record is Homo sapiens. The assay can be described thus: Sour character at a concentration of 2000 ppm (mean value). The gist of the method:
(§1)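 Trained human sensory panel (Swartz method) tasted dilute aqueous solutions of the compounds, which had to be ≥95 weight percent pure and free of mutagenicity and toxicity. Taste character is reported as the mean value with 2S_m limits. Data deviating excessively at the 95% confidence level were rejected by the t-value method.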

The species named for assay [2] is Homo sapiens. Description: Percentage of judgments reporting an aftertaste at a concentration of 2000 ppm. The gist of the method: (§2)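 Trained judges tasted aqueous solutions of the compounds, which had to be ≥95 weight percent pure and to have passed mutagenicity and single oral dose toxicity screening. The value is the percentage of panel judgments reporting an aftertaste. Where given, its character is recorded as sweet, bitter or bitter-sweet.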

The species named for assay [3] is Homo sapiens. Description: Intensity calculated on a molar basis relative to a 0.25 M sucrose solution at a concentration of 2000 ppm (mean value). The gist of the method: (§3)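 Trained human judges tasted aqueous solutions of the test compound; compounds were first required to be ≥95 weight percent pure and free of mutagenicity (five Salmonella typhimurium strains, ± microsomal activation) and of single oral dose mouse toxicity. Molar intensity I_m = perceived intensity × (0.25 M sucrose / compound molar concentration). The mean is reported with 2S_m limits; outliers were rejected at 95% confidence by t-value.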

Assay [4] is filed under the species Homo sapiens. Description: Number of taste judgments per compound.
Assay [5] is filed under the species Homo sapiens. The assay can be described thus: Salty character at a concentration of 2000 ppm (mean value). The gist of the method:
as §1

The species named for assay [6] is Homo sapiens. The assay can be described thus: Sweet character at a concentration of 2000 ppm (mean value). The gist of the method: as §1
For assay [7], the species on record is Homo sapiens. The assay can be described thus: Intensity calculated on a weight basis relative to an 85500 ppm sucrose solution at a concentration of 2000 ppm (mean value). An outline of the steps:
(§4)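 Trained human panel tasted aqueous solutions of purity-checked (≥95 weight percent) compounds cleared for mutagenicity and mouse oral toxicity. Weight-basis intensity I_w = perceived intensity × (85500 ppm sucrose / compound concentration in ppm). The mean is reported with 2S_m limits; data deviating excessively at 95% confidence were rejected by the t-value method.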

The species named for assay [8] is Homo sapiens. Description: Other taste character at a concentration of 2000 ppm (mean value). The gist of the method: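 Trained human panel tasted aqueous solutions of each compound. Aftertaste is scored as the percentage of judgments reporting one, with its character coded sweet (s), bitter (b) or bitter-sweet (bs).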
Assay [9] is filed under the species Homo sapiens. Description: Sweet / Bitter character at a concentration of 2000 ppm (mean value).
Assay [10] is filed under the species Homo sapiens. Description: Experimentally determined perceived intensity of compound at a concentration of 2000 ppm (mean value). The gist of the method: (§5)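 Trained human sensory panel of judges tasted aqueous solutions of the compound. Samples had to be ≥95 weight % pure (HPLC, proton titration, Karl Fischer), non-mutagenic in five Salmonella typhimurium strains with and without microsomal activation, and non-toxic in a single-oral-dose mouse test. Perceived intensity (Ip) was read from time–intensity curves at 4- or 6-s intervals and averaged. Outliers at the 95% level were rejected by t-value. Values reported as mean (2Sm).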

Assay [11] is filed under the species Homo sapiens. Description: Bitter character at a concentration of 2000 ppm (mean value). The gist of the method: (§6)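 Trained human panel tasted aqueous solutions. Each judge reported whether there was an aftertaste and its character (sweet, bitter or bitter-sweet). The value is the percentage of judgments reporting a bitter aftertaste.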
For assay [12], the species on record is Homo sapiens. Description: Percentage of judgments reporting an aftertaste at a concentration of 246 ppm and character thereof. The gist of the method: as §2
The species named for assay [13] is Homo sapiens. Description: Salty character at a concentration of 246 ppm (mean value).
The species entered for assay [14] is Homo sapiens. Description: Sweet / Bitter character at a concentration of 246 ppm (mean value); 44/56.
The species entered for assay [15] is Homo sapiens. Description: Bitter character at a concentration of 246 ppm (mean value). The gist of the method:
as §6

The species entered for assay [16] is Homo sapiens. Description: Intensity calculated on a weight basis relative to an 85500 ppm sucrose solution at a concentration of 246 ppm (mean value). An outline of the steps: as §4
For assay [17], the species on record is Homo sapiens. Description: Sweet character at a concentration of 246 ppm (mean value).
The species entered for assay [18] is Homo sapiens. The assay can be described thus: Intensity calculated on a molar basis relative to a 0.25 M sucrose solution at a concentration of 246 ppm (mean value). An outline of the steps: as §3
The species named for assay [19] is Homo sapiens. The assay can be described thus: Sour character at a concentration of 246 ppm (mean value).
The species named for assay [20] is Homo sapiens. The assay can be described thus: Experimentally determined perceived intensity of compound at a concentration of 246 ppm (mean value). An outline of the steps:
as §5

Assay [21] is filed under the species Homo sapiens. The assay can be described thus: Other taste character at a concentration of 246 ppm (mean value). The gist of the method: as §1
The species entered for assay [22] is Homo sapiens. The assay can be described thus: Experimentally determined perceived intensity of compound at a concentration of 244 ppm (mean value). The gist of the method: as §5
The species entered for assay [23] is Homo sapiens. The assay can be described thus: Bitter character at a concentration of 244 ppm (mean value). An outline of the steps:
as §6

The species entered for assay [24] is Homo sapiens. Description: Sour character at a concentration of 244 ppm (mean value).
For assay [25], the species on record is Homo sapiens. Description: Sweet character at a concentration of 244 ppm (mean value).
The species entered for assay [26] is Homo sapiens. The assay can be described thus: Intensity calculated on a weight basis relative to an 85500 ppm sucrose solution at a concentration of 244 ppm (mean value). An outline of the steps: as §4
Assay [27] is filed under the species Homo sapiens. The assay can be described thus: Salty character at a concentration of 244 ppm (mean value).
For assay [28], the species on record is Homo sapiens. Description: Intensity calculated on a molar basis relative to a 0.25 M sucrose solution at a concentration of 244 ppm (mean value). An outline of the steps:
as §3

The species named for assay [29] is Homo sapiens. The assay can be described thus: Percentage of judgments reporting an aftertaste at a concentration of 244 ppm and character thereof; Bitter. The gist of the method: as §2
For assay [30], the species on record is Homo sapiens. The assay can be described thus: Other taste character at a concentration of 244 ppm (mean value). An outline of the steps:
as §1

For assay [31], the species on record is Homo sapiens. Description: Sweet / Bitter character at a concentration of 244 ppm (mean value).
The species named for assay [32] is Homo sapiens. The assay can be described thus: Sour character at a concentration of 240 ppm (mean value). The gist of the method: as §1
The species entered for assay [33] is Homo sapiens. The assay can be described thus: Intensity calculated on a molar basis relative to a 0.25 M sucrose solution at a concentration of 240 ppm (mean value). An outline of the steps: as §3
The species named for assay [34] is Homo sapiens. Description: Sweet character at a concentration of 240 ppm (mean value). An outline of the steps: as §1
For assay [35], the species on record is Homo sapiens. Description: Sweet / Bitter character at a concentration of 240 ppm (mean value); 7/93.
The species entered for assay [36] is Homo sapiens. Description: Intensity calculated on a weight basis relative to an 85500 ppm sucrose solution at a concentration of 240 ppm (mean value). The gist of the method:
as §4

For assay [37], the species on record is Homo sapiens. The assay can be described thus: Bitter character at a concentration of 240 ppm (mean value). The gist of the method:
as §6

Assay [38] is filed under the species Homo sapiens. The assay can be described thus: Salty character at a concentration of 240 ppm (mean value). The gist of the method: as §1
The species entered for assay [39] is Homo sapiens. Description: Percentage of judgments reporting an aftertaste at a concentration of 240 ppm and character thereof. The gist of the method: as §2
For assay [40], the species on record is Homo sapiens. The assay can be described thus: Other taste character at a concentration of 240 ppm (mean value). An outline of the steps:
as §1

Assay [41] is filed under the species Homo sapiens. The assay can be described thus: Experimentally determined perceived intensity of compound at a concentration of 240 ppm (mean value). An outline of the steps: as §5

As to `COc1ccc(C2OC[C@@H]3OC(O)[C@@H](O)[C@H](O)[C@H]3O2)cc1O` (some centres undefined), the Taste character was determined as 0 in the assay listed under Homo sapiens [1]; 0 in the assay filed under Homo sapiens [5]; 0 in the assay listed under Homo sapiens [6]; 0 in the assay filed under Homo sapiens [8]; 0 in the assay filed under Homo sapiens [9]; 100 in the assay filed under Homo sapiens [11]. The results for the Judgments in the assay listed under Homo sapiens [2] and in the assay filed under Homo sapiens [4] were 0 and 1, respectively. For the same molecule, the IM in the assay listed under Homo sapiens [3] was 10. Further, in the assay filed under Homo sapiens [7], the IW is recorded as 10. Moreover, the IP in the assay listed under Homo sapiens [10] stood at 0.3.
`O=C([O-])COc1cc(O)c(C(=O)CCc2cccc(O)c2)c(O)c1.[Na+]`: the Judgments was determined as 62 in the assay filed under Homo sapiens [12] and 12 in the assay filed under Homo sapiens [4]. For the same molecule, the Taste character in the assay listed under Homo sapiens [13] is on record as 0; in the assay listed under Homo sapiens [14], 44; in the assay listed under Homo sapiens [15], 49; in the assay listed under Homo sapiens [17], 38; in the assay filed under Homo sapiens [19], 0; in the assay filed under Homo sapiens [21] it was 13. Besides, the IW in the assay filed under Homo sapiens [16] was 76. Also, the IM in the assay filed under Homo sapiens [18] is given as 79. The same molecule came in with an IP in the assay listed under Homo sapiens [20] of 0.22.
As for `COc1ccc(CCC(=O)O)cc1O`, the IP in the assay listed under Homo sapiens [22] is 0.6. Further, the Taste character in the assay listed under Homo sapiens [23] is reported as 28; in the assay listed under Homo sapiens [24] it was 69; in the assay filed under Homo sapiens [25], 0; in the assay filed under Homo sapiens [27] it was 0; in the assay listed under Homo sapiens [30], 3; in the assay filed under Homo sapiens [31], 0. In the assay listed under Homo sapiens [26], the IW is given as 210. Also, the IM in the assay listed under Homo sapiens [28] is on record as 120. In addition, the Judgments in the assay listed under Homo sapiens [29] is 50; in the assay listed under Homo sapiens [4], 8.
Turning to `COc1ccc(CCCc2c(O)cc(O)cc2O)cc1O`, the Taste character was found to be 0 in the assay filed under Homo sapiens [32]; 7 in the assay listed under Homo sapiens [34]; 7 in the assay listed under Homo sapiens [35]; 88 in the assay listed under Homo sapiens [37]; 0 in the assay listed under Homo sapiens [38]; 5 in the assay listed under Homo sapiens [40]. For the same molecule, in the assay filed under Homo sapiens [33], the IM is 76. Moreover, the IW in the assay filed under Homo sapiens [36] is listed as 89. Moreover, the Judgments in the assay filed under Homo sapiens [4] is given as 12; in the assay filed under Homo sapiens [39], 0. In addition, the IP in the assay listed under Homo sapiens [41] is recorded as 0.25.

(Values after ChEMBL document CHEMBL1121813, “Dihydrochalcone sweeteners. A study of the atypical temporal phenomena” (1981).)
